Data from ChEMBL document CHEMBL3351244, “Structure based design of novel 6,5 heterobicyclic mitogen-activated protein kinase kinase (MEK) inhibitors leading to the discovery of imidazo[1,5-a] pyrazine G-479” (Bioorg Med Chem Lett, 2014).
Values after ≈ are worked out from the molar mass of the structure shown.

Experiments:
Cytochrome P450 3A4 [1] = target: T1, Cytochrome P450 3A4 (Homo sapiens, UniProt P08684); experiment: Inhibition of CYP3A4 (unknown origin) using midazolam substrate; type: ADME
T1 sequence (P08684 whole entry): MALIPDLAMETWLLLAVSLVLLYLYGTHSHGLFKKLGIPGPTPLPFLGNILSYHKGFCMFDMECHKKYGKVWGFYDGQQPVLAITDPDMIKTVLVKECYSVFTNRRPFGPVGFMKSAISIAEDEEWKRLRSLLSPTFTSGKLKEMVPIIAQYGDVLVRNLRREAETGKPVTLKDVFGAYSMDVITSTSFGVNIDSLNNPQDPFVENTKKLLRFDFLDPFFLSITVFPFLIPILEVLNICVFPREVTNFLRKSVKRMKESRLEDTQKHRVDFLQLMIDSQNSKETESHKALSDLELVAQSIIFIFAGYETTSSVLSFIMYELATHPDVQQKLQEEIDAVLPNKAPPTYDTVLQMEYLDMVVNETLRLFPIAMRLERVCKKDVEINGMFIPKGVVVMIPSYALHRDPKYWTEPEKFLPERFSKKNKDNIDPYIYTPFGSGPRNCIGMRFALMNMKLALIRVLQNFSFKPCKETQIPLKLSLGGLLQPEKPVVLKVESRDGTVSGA

[2] = Lipophilicity, logD of the compound at pH 7.4; type: physicochemical; details: buffer
[3] = Antiproliferative activity against human HCT116 cells assessed as inhibition of cell proliferation after 72 hrs; type: functional, cell-based; details: HCT-116, 72 h
Procedure, shortened: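 Cell proliferation measured after 72 h exposure in HCT116 and A375 cells; IC₅₀ reported.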

Cytochrome P450 2D6 = Cytochrome P450 2D6 (Homo sapiens, UniProt P10635); experiment: Inhibition of CYP2D6 (unknown origin); type: ADME
Sequence of Cytochrome P450 2D6 (P10635 whole entry): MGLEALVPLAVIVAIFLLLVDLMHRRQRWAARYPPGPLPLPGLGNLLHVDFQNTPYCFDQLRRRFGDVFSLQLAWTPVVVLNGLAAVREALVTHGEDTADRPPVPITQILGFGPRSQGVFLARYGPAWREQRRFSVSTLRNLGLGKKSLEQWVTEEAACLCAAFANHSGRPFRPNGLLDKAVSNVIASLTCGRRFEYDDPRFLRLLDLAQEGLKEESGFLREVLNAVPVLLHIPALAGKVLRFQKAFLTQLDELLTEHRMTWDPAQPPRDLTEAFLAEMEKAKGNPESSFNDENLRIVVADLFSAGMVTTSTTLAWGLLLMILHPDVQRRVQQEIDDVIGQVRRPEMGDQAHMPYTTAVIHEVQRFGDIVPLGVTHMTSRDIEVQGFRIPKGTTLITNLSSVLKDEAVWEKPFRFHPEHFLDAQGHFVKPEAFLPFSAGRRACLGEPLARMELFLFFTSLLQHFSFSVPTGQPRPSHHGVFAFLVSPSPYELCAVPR

Cytochrome P450 1A2 = target: T2, Cytochrome P450 1A2 (Homo sapiens, UniProt P05177); experiment: Inhibition of CYP1A2 (unknown origin); type: ADME
T2 sequence (P05177 whole entry): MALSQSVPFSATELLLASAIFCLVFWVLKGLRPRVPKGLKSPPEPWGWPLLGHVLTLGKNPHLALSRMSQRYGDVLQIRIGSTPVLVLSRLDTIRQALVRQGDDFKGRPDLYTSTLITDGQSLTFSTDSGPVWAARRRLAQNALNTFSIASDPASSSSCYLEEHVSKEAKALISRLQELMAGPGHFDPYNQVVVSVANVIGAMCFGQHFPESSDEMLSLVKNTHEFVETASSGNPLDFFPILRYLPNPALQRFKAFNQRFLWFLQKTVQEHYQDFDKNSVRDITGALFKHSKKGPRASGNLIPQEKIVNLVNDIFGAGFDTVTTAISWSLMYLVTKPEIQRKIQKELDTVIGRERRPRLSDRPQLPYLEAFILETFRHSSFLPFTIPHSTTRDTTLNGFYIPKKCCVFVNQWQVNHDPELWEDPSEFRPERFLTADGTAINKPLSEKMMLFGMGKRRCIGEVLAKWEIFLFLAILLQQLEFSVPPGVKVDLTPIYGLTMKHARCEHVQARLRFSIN

Cytochrome P450 2C9 = Cytochrome P450 2C9 (Homo sapiens, UniProt P11712); experiment: Inhibition of CYP2C9 (unknown origin); type: ADME
Sequence of Cytochrome P450 2C9 (P11712 whole entry): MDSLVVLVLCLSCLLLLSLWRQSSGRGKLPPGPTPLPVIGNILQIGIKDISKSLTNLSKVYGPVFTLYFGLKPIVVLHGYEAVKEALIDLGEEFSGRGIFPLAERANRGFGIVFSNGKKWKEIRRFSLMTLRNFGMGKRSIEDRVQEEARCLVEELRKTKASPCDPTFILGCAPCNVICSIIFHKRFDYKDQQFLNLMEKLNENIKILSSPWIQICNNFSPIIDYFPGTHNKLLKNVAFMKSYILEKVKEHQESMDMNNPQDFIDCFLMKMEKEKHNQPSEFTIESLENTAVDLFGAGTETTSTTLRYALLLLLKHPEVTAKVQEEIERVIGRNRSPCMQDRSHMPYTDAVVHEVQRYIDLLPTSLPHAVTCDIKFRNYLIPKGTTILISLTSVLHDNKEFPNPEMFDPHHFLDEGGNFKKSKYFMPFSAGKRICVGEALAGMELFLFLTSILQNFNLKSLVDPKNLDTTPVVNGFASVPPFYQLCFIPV

Cytochrome P450 3A4 [4] = target: T1, Cytochrome P450 3A4; experiment: Inhibition of CYP3A4 (unknown origin) using testosterone substrate; type: ADME
Cytochrome P450 2C19 = Cytochrome P450 2C19 (Homo sapiens, UniProt P33261); experiment: Inhibition of CYP2C19 (unknown origin); type: ADME
Sequence of Cytochrome P450 2C19 (P33261 whole entry): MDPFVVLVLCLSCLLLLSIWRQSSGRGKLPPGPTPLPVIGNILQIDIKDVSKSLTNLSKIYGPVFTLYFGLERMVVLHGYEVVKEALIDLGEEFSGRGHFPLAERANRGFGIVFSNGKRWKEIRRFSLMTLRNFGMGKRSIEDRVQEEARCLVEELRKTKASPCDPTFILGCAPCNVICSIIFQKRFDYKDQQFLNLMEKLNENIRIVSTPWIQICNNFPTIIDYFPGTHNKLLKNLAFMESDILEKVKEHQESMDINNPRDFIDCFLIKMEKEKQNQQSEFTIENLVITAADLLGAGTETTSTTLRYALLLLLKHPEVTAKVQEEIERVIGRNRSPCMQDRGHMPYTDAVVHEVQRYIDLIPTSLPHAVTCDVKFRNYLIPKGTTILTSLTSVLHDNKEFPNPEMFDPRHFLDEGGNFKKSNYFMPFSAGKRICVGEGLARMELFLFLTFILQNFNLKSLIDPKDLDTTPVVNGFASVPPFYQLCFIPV

A-375 = experiment: cells; details: Homo sapiens, A-375, 72 h
[5] = target: Dual specificity mitogen-activated protein kinase kinase 1 (Homo sapiens, UniProt Q02750); experiment: Inhibition of MEK1 (unknown origin) by HTRF assay
Sequence of Dual specificity mitogen-activated protein kinase kinase 1 (Q02750 whole entry): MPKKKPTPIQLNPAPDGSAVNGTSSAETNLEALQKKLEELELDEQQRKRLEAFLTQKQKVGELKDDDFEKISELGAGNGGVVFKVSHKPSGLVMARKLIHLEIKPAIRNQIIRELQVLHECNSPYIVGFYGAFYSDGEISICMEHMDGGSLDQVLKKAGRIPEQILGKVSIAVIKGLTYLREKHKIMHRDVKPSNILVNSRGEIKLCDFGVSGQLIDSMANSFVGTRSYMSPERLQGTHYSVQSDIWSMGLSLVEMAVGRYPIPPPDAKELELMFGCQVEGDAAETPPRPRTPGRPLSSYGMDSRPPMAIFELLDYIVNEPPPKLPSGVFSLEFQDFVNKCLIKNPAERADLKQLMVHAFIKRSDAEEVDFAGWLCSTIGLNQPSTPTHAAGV

Rattus norvegicus [6] = experiment: Free clearance in rat at 1 mg/kg, iv or 5 mg/kg, po; type: ADME, organism-based; details: in vivo
[7] = Half life in rat at 1 mg/kg, iv or 5 mg/kg, po; type: ADME, organism-based; details: in vivo
[8] = Protein binding in rat plasma; type: ADME, cell-free; details: read-out: PPB (converted)
[9] = Total clearance in rat at 1 mg/kg, iv or 5 mg/kg, po; type: ADME, organism-based; details: in vivo
Rattus norvegicus [10] = experiment: Dose normalized AUC in rat at 5 mg/kg, po; type: ADME, organism-based; parameters: dose 5 mg/kg, route oral; details: in vivo
[11] = (§1) Efflux ratio in MDCK cells; type: ADME, cell-based, Canis lupus familiaris; details: dog
Procedure, shortened: (§2)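 Efflux ratio derived as B–A permeability divided by A–B permeability across MDCK cell monolayers. Apparent permeabilities were measured in both directions and expressed in 10^-6 cm/s.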

[12] = Hepatic clearance in cynomolgus monkey liver microsomes; type: ADME, Macaca fascicularis
Procedure, shortened: (§3)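 Compounds incubated with liver microsomes from human, rat, mouse, dog and cynomolgus monkey to assess comparative metabolic stability; clearance expressed in mL/min/kg, with stable/moderate/labile designations assigned by set ranges.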

[13] = Protein binding in human plasma; type: ADME, cell-free; details: read-out: PPB (converted)
[14] = (§4) Permeability from apical to basolateral side in MDCK cells; type: ADME, cell-based, Canis lupus familiaris; details: dog, read-out: permeability
[15] = target: Voltage-gated inwardly rectifying potassium channel KCNH2 (Homo sapiens, UniProt Q12809); experiment: Inhibition of human ERG by patch clamp assay
Sequence of Voltage-gated inwardly rectifying potassium channel KCNH2 (Q12809 whole entry): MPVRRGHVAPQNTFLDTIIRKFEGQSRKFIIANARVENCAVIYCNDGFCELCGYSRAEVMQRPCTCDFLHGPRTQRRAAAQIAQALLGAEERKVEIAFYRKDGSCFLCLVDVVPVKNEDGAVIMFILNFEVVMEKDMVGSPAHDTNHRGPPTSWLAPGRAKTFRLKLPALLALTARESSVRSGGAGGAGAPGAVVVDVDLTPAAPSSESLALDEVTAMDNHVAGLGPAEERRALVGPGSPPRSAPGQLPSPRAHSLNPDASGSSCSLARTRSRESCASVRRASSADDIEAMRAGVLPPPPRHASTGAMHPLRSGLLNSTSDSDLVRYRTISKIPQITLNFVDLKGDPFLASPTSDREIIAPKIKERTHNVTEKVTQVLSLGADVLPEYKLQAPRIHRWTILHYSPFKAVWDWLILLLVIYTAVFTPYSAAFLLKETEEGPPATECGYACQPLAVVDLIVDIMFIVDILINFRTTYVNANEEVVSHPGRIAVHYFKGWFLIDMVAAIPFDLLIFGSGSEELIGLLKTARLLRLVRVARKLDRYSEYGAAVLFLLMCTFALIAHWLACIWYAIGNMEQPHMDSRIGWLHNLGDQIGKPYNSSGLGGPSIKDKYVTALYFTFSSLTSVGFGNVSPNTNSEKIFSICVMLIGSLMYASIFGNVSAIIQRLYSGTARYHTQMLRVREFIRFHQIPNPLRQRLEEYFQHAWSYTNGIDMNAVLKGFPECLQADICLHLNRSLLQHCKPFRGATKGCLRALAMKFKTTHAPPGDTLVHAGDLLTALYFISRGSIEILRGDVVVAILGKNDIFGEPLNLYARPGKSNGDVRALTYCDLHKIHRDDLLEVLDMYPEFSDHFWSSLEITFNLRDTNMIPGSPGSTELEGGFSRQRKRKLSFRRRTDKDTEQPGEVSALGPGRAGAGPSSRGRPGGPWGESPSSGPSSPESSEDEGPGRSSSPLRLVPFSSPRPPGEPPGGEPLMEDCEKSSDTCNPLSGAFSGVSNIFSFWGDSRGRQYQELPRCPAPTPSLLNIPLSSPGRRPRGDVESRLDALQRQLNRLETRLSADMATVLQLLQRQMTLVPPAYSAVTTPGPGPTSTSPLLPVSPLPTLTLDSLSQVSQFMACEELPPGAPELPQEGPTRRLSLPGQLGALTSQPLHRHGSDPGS

[16] = AUC in rat at 1 mg/kg, iv or 5 mg/kg, po; type: ADME, organism-based; details: plasma
[17] = Thermodynamic solubility of the compound at pH 6.5; type: physicochemical; details: buffer, read-out: Therm_solubility
[18] = Hepatic clearance in dog liver microsomes; type: ADME, Canis lupus familiaris; procedure, shortened: as §3
[19] = Hepatic clearance in mouse liver microsomes; type: ADME; procedure, shortened: as §3
[20] = Protein binding in mouse plasma; type: ADME, cell-free; details: read-out: PPB (converted)
[21] = Volume of distribution at steady state in rat at 1 mg/kg, iv or 5 mg/kg, po; type: ADME, organism-based; details: in vivo, read-out: Vdss
[22] = Oral bioavailability in rat at 5 mg/kg; type: ADME, organism-based; details: in vivo
[23] = Hepatic clearance in human liver microsomes; type: ADME; procedure, shortened: as §3
[24] = Hepatic clearance in rat liver microsomes; type: ADME; procedure, shortened: as §3
[25] = (§5) Permeability from basolateral to apical side in MDCK cells; type: ADME, cell-based, Canis lupus familiaris; details: dog, read-out: permeability
[26] = Dissociation constant, pKa of the compound by Sirius based assay; type: physicochemical
MDCK [27] = experiment: as §1; type: ADME, cell-based, Canis lupus familiaris; details: dog; procedure, shortened: as §2
MDCK [28] = experiment: as §4; type: ADME, cell-based, Canis lupus familiaris; details: dog
MDCK [29] = experiment: as §5; type: ADME, cell-based, Canis lupus familiaris; details: dog
Plasma [30] = experiment: Stability in rat plasma at 5 mg/kg, po; type: ADME, organism-based; parameters: dose 5 mg/kg, route oral; details: in vivo
Plasma [31] = experiment: Drug metabolism rat plasma assessed as metabolite formation at 5 mg/kg, po; type: ADME, organism-based; parameters: dose 5 mg/kg, route oral; details: in vivo

Structure (SMILES)	IC50 (Cytochrome P450 3A4 [1]) [nM]	logD [2]	EC50 [3] [nM]	IC50 (Cytochrome P450 2D6) [nM]	IC50 (Cytochrome P450 1A2) [nM]	IC50 (Cytochrome P450 2C9) [nM]	IC50 (Cytochrome P450 3A4 [4]) [nM]	IC50 (Cytochrome P450 2C19) [nM]	EC50 (A-375) [nM]	CL free (Rattus norvegicus [6]) [mL/min/kg]	fraction unbound [8]	clearance [9] [mL/min/kg]	AUC/dose (Rattus norvegicus [10]) [µM·h]	fraction unbound [13]	solubility thermodynamic [17] [µg/mL]	CLhep predicted [19] [mL/min/kg]	fraction unbound [20]	bioavailability [22] [%]	CLhep predicted [23] [mL/min/kg]	CLhep predicted [24] [mL/min/kg]	other results
O=C(NOCCO)c1ccc2cnsc2c1Nc1ccc(I)cc1F	9000	3.1	44	> 10000	> 10000	1300	9000	1800	–	–	–	–	–	–	–	–	–	–	–	–	–
O=C(NOCCO)c1oc2ccncc2c1Nc1ccc(I)cc1F	> 10000	3.1	120	> 10000	> 10000	> 10000	> 10000	> 10000	25	–	–	–	–	–	–	–	–	–	–	–	IC50 [5]: 12 nM
O=C(NOCCO)c1cc(F)c2cncn2c1Nc1ccc(I)cc1F	–	–	140	–	–	1200	–	–	–	55	0.03	3.3	41	–	–	–	–	–	–	–	half-life [7]: 3.6 h
O=C(NOCCO)c1ccn2cncc2c1Nc1ccc(I)cc1F	> 10000	2.1	35	> 10000	> 10000	7300	> 10000	16000	2	636	0.022	14	37	0.015	110 (≈ 241 µM)	75	0.049	37	15	40	efflux ratio [11]: 0.7; CLhep predicted [12]: 38 mL/min/kg; Papp A→B [14]: 20.4 ×10⁻⁶ cm/s; IC50 [15]: 2100 nM; AUC [16]: 6 µM·h; half-life [7]: 0.9 h; CLhep predicted [18]: 23 mL/min/kg; Vd [21]: 0.46 L/kg; Papp B→A [25]: 14 ×10⁻⁶ cm/s
O=C(NOCCO)c1ncc2cncn2c1Nc1ccc(I)cc1F	–	2.1	120	–	–	–	–	–	8	600	0.08	48	1.48	0.09	150 (≈ 328 µM)	54	0.11	38	11	41	efflux ratio [11]: 0.7; Papp A→B [14]: 19.7 ×10⁻⁶ cm/s; IC50 [15]: 3300 nM; pKa [26]: 2.03; Papp B→A [25]: 14 ×10⁻⁶ cm/s
C[C@H](O)CONC(=O)c1ncc2cncn2c1Nc1ccc(I)cc1F	–	–	52	–	–	–	–	–	5	800	0.055	44	0.61	0.1	48 (≈ 102 µM)	56	0.09	15	10	44	–
C[C@H](CO)CONC(=O)c1ncc2cncn2c1Nc1ccc(I)cc1F	–	–	107	–	–	–	–	–	7	92	0.13	12	9.2	0.14	12 (≈ 24.7 µM)	29	0.13	65	8	19	Ratio (MDCK [27]): 1.3; permeability (MDCK [28]): 7.9 ×10⁻⁶ cm/s; IC50 [15]: 14000 nM; permeability (MDCK [29]): 8.7 ×10⁻⁶ cm/s
O=C(NOCCO)c1ccc2cncn2c1Nc1ccc(I)cc1F [GDC-0623]	> 10000	2.1	51	> 10000	> 10000	> 10000	> 10000	> 10000	4	1320	0.01	13.2	20	0.005	41 (≈ 89.9 µM)	64	0.06	100	14	38	efflux ratio [11]: 2.6; CLhep predicted [12]: 30 mL/min/kg; Papp A→B [14]: 6.2 ×10⁻⁶ cm/s; IC50 [15]: 4400 nM; Stability (Plasma [30]): 82%; half-life [7]: 1.7 h; Drug metabolism (Plasma [31]): metabolite_detected; CLhep predicted [18]: 12 mL/min/kg; Vd [21]: 0.5 L/kg; pKa [26]: 4.3; Papp B→A [25]: 16.5 ×10⁻⁶ cm/s
